The values below come from ChEMBL document CHEMBL1124527, “2(1H)-quinolinones with cardiac stimulant activity. 3. Synthesis and biological properties of 6-imidazol-1-yl derivatives” (1989).

Experiment [1] relates to Canis familiaris. The experiment is described as follows: 2.0 mg/kg of compound was administered orally to conscious adult Beagle dogs (n=4) and the effects on cardiac contractility was determined after 3 hr. It is filed as functional, Canis lupus familiaris, Heart. A digest of the protocol:
(§1)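 Conscious dogs (n = 4) were dosed orally by gavage with a solution of compound. The QA interval is the time in ms from the ECG R wave to the up-stroke of the arterial pressure pulse, measured by computer. Recordings were taken every 0.16 h from 0.5 h predose to 4 h postdose. Each point is the mean of six consecutive 8-s sets. Results are the change from the mean predose value, as mean ± SEM.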

The subject of experiment [2] is Canis familiaris. The experiment is described as follows: Positive inotropic activity after intravenous administration of 50 ug/kg (dose) to anesthetized dog. The format is functional, Canis lupus familiaris. A digest of the protocol: (§2)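 Dogs were anesthetized and intubated. Compound was given through a saphenous vein cannula, in 0.9% saline, 0.5 h after the standard quinazoline at 50 µg/kg, following a 0.75 h equilibration. The cycle was repeated once control levels returned, with at least 0.5 h between doses. LVP was recorded by a Millar catheter via the carotid artery and differentiated to dP/dtmax. Results are % increase in dP/dtmax, and also potency relative to the standard in the same dog: (%drug/%standard)×(dose standard/dose drug).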

For experiment [3], the system named is Canis familiaris. The experiment is described as follows: Inotropic potencies relative to 4-[4-[2-(1,1-dioxo-2-isothiazolidinyl)ethyl]-1-piperidinyl]-6,7-dimethoxyquinazoline (50 ug/kg) in anesthetized dog. It is filed as functional, Canis lupus familiaris. A digest of the protocol: as §2
In experiment [4] the test system is Canis familiaris. The experiment is described as follows: 2.0 mg/kg of compound was administered orally to conscious adult Beagle dogs and the effects on cardiac contractility was determined after 1 hr. The format is functional, Canis lupus familiaris, Heart. An outline of the steps:
as §1

Experiment [5] concerns Canis familiaris. The experiment is described as follows: Positive inotropic activity after intravenous administration of 10 ug/kg (dose) to anesthetized dog. The format is functional, Canis lupus familiaris. A digest of the protocol:
as §2

Experiment [6] relates to Canis familiaris. The experiment is described as follows: 0.25 mg/kg compound was administered orally to conscious adult Beagle dogs (n=4) and the effects on cardiac contractility was determined after 3 hr. It is filed as functional, Canis lupus familiaris, Heart. A digest of the protocol:
as §1

The subject of experiment [7] is Canis familiaris. The experiment is described as follows: 0.25 mg/kg of compound was administered orally to conscious adult Beagle dogs and the effects on cardiac contractility was determined after 1 hr. The format is functional, Canis lupus familiaris, Heart. On the set-up: unit: ms. A digest of the protocol:
as §1

The test system of experiment [8] is Canis familiaris. The experiment is described as follows: Positive inotropic activity after intravenous administration of 25 ug/kg (dose) to anesthetized dog. It is filed as functional, Canis lupus familiaris.
Experiment [9] has as its system Canis familiaris. The experiment is described as follows: 0.5 mg/kg of compound was administered orally to conscious adult Beagle dogs (n=4) and the effects on cardiac contractility was determined after 3 hr. It is filed as functional, Canis lupus familiaris, Heart. An outline of the steps:
as §1

Experiment [10] concerns Canis familiaris. The experiment is described as follows: 0.5 mg/kg of compound was administered orally to conscious adult Beagle dogs and the effects on cardiac contractility was determined after 1 hr. It is filed as functional, Canis lupus familiaris, Heart. A digest of the protocol: as §1
In experiment [11] the test system is Canis familiaris. The experiment is described as follows: 0.25 mg/kg of compound was administered orally to conscious adult Beagle dogs and the effects on cardiac contractility was determined after 3 hr. The format is functional, Canis lupus familiaris, Heart. A digest of the protocol:
as §1

Experiment [12] concerns Canis familiaris. The experiment is described as follows: Positive inotropic activity after intravenous administration of 12.5 ug/kg (dose) to anesthetized dog. It is filed as functional, Canis lupus familiaris. A digest of the protocol:
as §2

Experiment [13] deals with Canis familiaris. The experiment is described as follows: 0.25 mg/kg of compound was administered orally to conscious adult Beagle dogs (n=4) and the effects on cardiac contractility was determined after 3 hr. The format is functional, Canis lupus familiaris, Heart. An outline of the steps:
as §1

For experiment [14], the system named is Canis familiaris. The experiment is described as follows: 0.125 mg/kg of compound was administered orally to conscious adult Beagle dogs and the effects on cardiac contractility was determined after 1 hr. The format is functional, Canis lupus familiaris, Heart. A digest of the protocol: as §1
In experiment [15] the test system is Canis familiaris. The experiment is described as follows: 0.125 mg/kg of compound was administered orally to conscious adult Beagle dogs (n=4) and the effects on cardiac contractility was determined after 3 hr. The format is functional, Canis lupus familiaris, Heart. A digest of the protocol:
as §1

Experiment [16] deals with Canis familiaris. The experiment is described as follows: Positive inotropic activity after intravenous administration of 50 ug/kg (dose) to anesthetized dogs. It is filed as functional, Canis lupus familiaris. An outline of the steps:
as §2

SMILES strings stand for the structures.

Consider `CC(=O)c1c(C)nc(C)n1-c1cc(C)c2nc(O)ccc2c1`, for which the “Decrease in QA interval” value in [1] came to 10; in [4], 6. The “Increase in dP/dTmax” value in [2] is recorded as 16%. This compound also showed a Relative inotropic potency in [3] of 0.4.

Take `CSc1cn(-c2cc(C)c3nc(O)ccc3c2)c(C)n1`: in experiment [5], the “Increase in dP/dTmax” value turned out to be 53%. This compound also showed a Relative inotropic potency in experiment [3] of 5.

As for `Cc1cn(-c2cc(C)c3nc(O)ccc3c2)c(I)n1`, the “Increase in dP/dTmax” value in [5] is 59%. This compound also gave a Relative inotropic potency in [3] of 5.7.

As for `Cc1[nH]c(=O)c(C#N)cc1-c1ccncc1` [MILRINONE], the results for the “Decrease in QA interval” value in experiment [6] and in experiment [7] were 7 and 13, respectively. The same compound showed a Relative inotropic potency in experiment [3] of 1.6. In addition, the “Increase in dP/dTmax” value in [8] is on record as 46%.

In the case of `Cc1cc(-n2cc(-c3ccccc3)nc2C)cc2ccc(O)nc12`, the “Increase in dP/dTmax” value in [5] is reported as 15%. For the same compound, the “Decrease in QA interval” value in [9] was determined as 10; in experiment [10], 13. The Relative inotropic potency in [3] is listed as 2.4.

`Cc1cn(-c2cc(C)c3[nH]c(=O)ccc3c2)c(C)n1` [NANTERINONE]: the “Decrease in QA interval” value in experiment [7] was 16; in [11], 17. Also, the “Increase in dP/dTmax” value in [12] amounted to 40%. Besides, the Relative inotropic potency in [3] is reported as 7.6.

Regarding `CC(=O)c1cn(-c2cc(C)c3nc(O)ccc3c2)c(C)n1`, the “Decrease in QA interval” value in [13] was 19; in experiment [7], 17. Besides, the “Increase in dP/dTmax” value in experiment [5] was found to be 36%. This compound gave a Relative inotropic potency in experiment [3] of 2.6.

Take `Cc1cc(-n2cc(C#N)nc2C)cc2ccc(O)nc12`: the “Decrease in QA interval” value in experiment [14] and in [15] was 15 each time. In addition, the “Increase in dP/dTmax” value in [5] is listed as 30%. This compound also yielded a Relative inotropic potency in experiment [3] of 3.

For `Cc1nc(C)n(-c2cc(C)c3nc(O)ccc3c2)c1Br`, the results for the “Decrease in QA interval” value in experiment [1] and in experiment [4] were 13 and 12, respectively. This compound also came in with a Relative inotropic potency in experiment [3] of 0.7. The “Increase in dP/dTmax” value in [16] turned out to be 26%.

On to `Cc1nc(C)n(-c2cc(C)c3nc(O)ccc3c2)c1S(C)(=O)=O`, for which the “Increase in dP/dTmax” value in [2] was 5%. This compound also came in with a Relative inotropic potency in experiment [3] of 0.1.

Take `Cc1nc(C)n(-c2cc(C)c3nc(O)ccc3c2)c1C#N`: the “Decrease in QA interval” value came to 15 in experiment [13] and 11 in [7]. Also, the “Increase in dP/dTmax” value in experiment [2] is recorded as 70%. The compound further yielded a Relative inotropic potency in experiment [3] of 1.1.

For the compound `Cc1nc(C)n(-c2cc(C)c3nc(O)ccc3c2)c1Cl`, the entries for the “Decrease in QA interval” value in [14] and in experiment [15] were 12 and 10, respectively. Further, in experiment [5], the “Increase in dP/dTmax” value was 32%. For the same compound, the Relative inotropic potency in [3] is on record as 2.9.

Take `CSc1c(C)nc(C)n1-c1cc(C)c2nc(O)ccc2c1`: the “Increase in dP/dTmax” value in experiment [2] came out at 28%. For the same compound, the Relative inotropic potency in experiment [3] was 0.9.

On to `Cc1cc(-n2cc(I)nc2C)cc2ccc(O)nc12`, for which the “Increase in dP/dTmax” value in [5] worked out at 11%. The same compound showed a Relative inotropic potency in [3] of 2.6.

For `Cc1cc(-n2cc(C(=O)c3ccccc3)nc2C)cc2ccc(O)nc12`, the “Increase in dP/dTmax” value in experiment [2] amounted to 31%. The Relative inotropic potency in experiment [3] is 0.5.

As for `Cc1cc(-n2cc(Cl)nc2C)cc2ccc(O)nc12`, the “Increase in dP/dTmax” value in [5] is recorded as 50%. In [3], this compound gave a Relative inotropic potency of 5.6.

As for `CCC(=O)c1cn(-c2cc(C)c3nc(O)ccc3c2)c(C)n1`, the “Increase in dP/dTmax” value in experiment [2] is recorded as 29%. In experiment [3], the Relative inotropic potency came to 0.9.

Consider `Cc1nc(C)n(-c2cc(C)c3nc(O)ccc3c2)c1I`, for which the “Increase in dP/dTmax” value in experiment [2] turned out to be 17%. In [3], this compound had a Relative inotropic potency of 0.5.

Regarding `Cc1nc(C)n(-c2cc(C)c3nc(O)ccc3c2)c1[S+](C)[O-]` (stereo not given), the “Increase in dP/dTmax” value in [2] worked out at 7%. This compound had a Relative inotropic potency in experiment [3] of 0.2.

On to `Cc1cc(-n2cc(C(=O)C(C)C)nc2C)cc2ccc(O)nc12`, for which the “Increase in dP/dTmax” value in experiment [2] was determined as 24%. In experiment [3], the Relative inotropic potency is given as 0.6.

As for `Cc1cc(-n2cc([S+](C)[O-])nc2C)cc2ccc(O)nc12` (stereo not given), the “Increase in dP/dTmax” value in experiment [2] stood at 65%. In addition, the Relative inotropic potency in experiment [3] is reported as 0.7.

`CC(=O)c1nc(C)cn1-c1cc(C)c2nc(O)ccc2c1`: the “Increase in dP/dTmax” value in experiment [2] came to 15%. In experiment [3], this compound showed a Relative inotropic potency of 0.3.

Regarding `Cc1cc(-n2cc(S(C)(=O)=O)nc2C)cc2ccc(O)nc12`, the “Increase in dP/dTmax” value in experiment [2] amounted to 25%. In addition, in experiment [3], the Relative inotropic potency is 0.3.

As for `Cc1cn(-c2cc(C)c3nc(O)ccc3c2)c(C#N)n1`, the “Decrease in QA interval” value in experiment [13] and in [7] was 15 each time. Besides, in experiment [5], the “Increase in dP/dTmax” value was 53%. In [3], this compound yielded a Relative inotropic potency of 4.1.

Take `Cc1cn(-c2cc(C)c3nc(O)ccc3c2)c(-c2ccccc2)n1`: the “Increase in dP/dTmax” value in experiment [2] came out at 15%. The same compound gave a Relative inotropic potency in [3] of 0.3.
